Structures are written as SMILES. Bounds are passed on as bounds.

The source of these data is ChEMBL document CHEMBL1157153, “Novel cyclohexene derivatives as anti-sepsis agents: synthetic studies and inhibition of NO and cytokine production” (Bioorg Med Chem, 2008).

The test system of experiment [1] is RAW264.7. Nature of the experiment: Suppression of LPS-induced NO production in mouse RAW264.7 cells by fluorometric assay. In kind it is functional, cell-based. The gist of the method: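 RAW264.7 cells were seeded at 1 × 10⁵ cells/well and incubated overnight. Supernatant was removed and cells were stimulated with 10 ng/mL LPS plus graded compound concentrations for 20 h at 37 °C, 5% CO₂. The medium was phenol red-free RPMI1640 with 1% heat-inactivated FBS. Compounds came from 10 mM DMF stocks diluted in medium. Supernatant nitrite was read with DAN, then NaOH, as fluorescence at ex 355/em 460 nm.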

Experiment [2] concerns Mus musculus. Briefly: Suppression of LPS-induced serum NO production in mouse endotoxin shock model at 1 mg/kg, iv administered 1 hr before LPS challenge by fluorometric assay.
The subject of experiment [3] is RAW264.7. Briefly: Suppression of LPS-induced IL6 production in mouse RAW264.7 cells. In kind it is functional, cell-based. Summed up:
(§1)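 IC50 is the concentration cutting TNF-α or IL-6 production to 50% of control. Values are means ± SD from three or four experiments.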

For experiment [4], the system named is Mus musculus. Briefly: Protective effect against lethal septic shock in mouse endotoxin shock model assessed as survival at 10 mg/kg, iv. In kind it is functional, organism-based. More on the design: dose 10 mg/kg. The gist of the method: (§2)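 Mice got a lethal LPS dose of 7 mg/kg ip. Compound was given iv 1 h before LPS, in 10% (w/v) glucuronylglucosyl-β-cyclodextrin sodium salt. Survival was recorded over 7 days after LPS, with 7–10 mice per group.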

Experiment [5] relates to Mus musculus. Nature of the experiment: Suppression of LPS-induced serum NO production in mouse endotoxin shock model at 10 mg/kg, iv administered 1 hr before LPS challenge by fluorometric assay.
Experiment [6] deals with Mus musculus. Briefly: Protective effect against lethal septic shock in iv dosed mouse endotoxin shock model. In kind it is functional. The gist of the method: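 Mice challenged with a lethal dose of LPS (7 mg/kg ip). Compounds were dissolved in 10% (w/v) glucuronylglucosyl-beta-cyclodextrin sodium salt and given intravenously at 1, 3 and 10 mg/kg, 1 h before LPS. Vehicle-dosed mice served as controls. Survival was recorded for 7 days after challenge and reported as survivors/total. ED50 is given in mg/kg.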

Experiment [7] relates to RAW264.7. Briefly: Suppression of LPS-induced TNFalpha production in mouse RAW264.7 cells. In kind it is functional, cell-based. The gist of the method:
as §1

The test system of experiment [8] is Mus musculus. Briefly: Suppression of LPS-induced serum NO production in mouse endotoxin shock model at 3 mg/kg, iv administered 1 hr before LPS challenge by fluorometric assay.
Experiment [9] concerns Mus musculus. Briefly: Protective effect against lethal septic shock in mouse endotoxin shock model assessed as survival at 1 mg/kg, iv. Type of experiment: functional, organism-based. Details: dose 1 mg/kg. The gist of the method: as §2

Consider `CCOC(=O)C1=CCCCC1S(=O)(=O)Cc1ccccc1Cl` (single isomer, unassigned; (+)), for which the midpoint of inhibition in the experiment on RAW264.7 [1] (raw264.7), the IC50, lay at 11 nM.
Regarding `CCOC(=O)C1=CCCCC1S(=O)(=O)Oc1ccc(F)cc1Cl` (stereo not given), in the experiment with RAW264.7 [1] (Mus musculus, RAW264.7), inhibition was half-maximal at 904 nM (IC50).
The same measure, in the same setting: with `CCOC(=O)C1=CCCCC1S(=O)(=O)Cc1cccc(Cl)c1Cl` (stereo not given) the figure was 65 nM.
On to `CCOC(=O)C1=CCCC[C@H]1S(=O)(=O)Cc1ccc(F)cc1Cl`, for which the inhibition in vivo at 1 mg/kg in the experiment on Mus musculus [2] came out at 27%. Also, the IC50 worked out at 1.5 nM in the experiment on RAW264.7 [3] and 8.3 nM in the experiment with RAW264.7 [7]. Moreover, the Activity entry in the experiment on Mus musculus [4] was “Non-toxic”. Further, the inhibition in vivo at 10 mg/kg in the experiment with Mus musculus [5] amounted to 76%. Further, the 50% effect level in the experiment on Mus musculus [6] (ED50) was put at a dose of 1.85 mg/kg. Also, the inhibition in vivo at 3 mg/kg in the experiment on Mus musculus [8] was found to be 54%.
As for `CCOC(=O)C1=CCCCC1S(=O)(=O)Cc1cc2ccccc2s1` (stereo not given), the IC50 with RAW264.7 [1] (Mus musculus, RAW264.7) was found to be 101 nM.
The molecule `CCOC(=O)C1=CCCCC1S(=O)(=O)Cc1ccc(F)cc1Cl` (stereo in doubt; (-)-10a) gave an IC50 with RAW264.7 [1] (raw264.7) of 10000 nM.
For the molecule `CCOC(=O)C1=CCCCC1S(=O)(=O)Cc1ccc(F)cc1Cl` (stereo in doubt; 10a), the IC50 was 4.8 nM with RAW264.7 [3], 21 nM with RAW264.7 [7] and 10 nM with RAW264.7 [1] (raw264.7).
Turning to `CCOC(=O)C1=CCCCC1S(=O)(=O)Cc1ccc(F)c(Cl)c1` (stereo not given), in the experiment on RAW264.7 [1] (Mus musculus, RAW264.7), half-maximal inhibition (IC50) required 13 nM.
For the molecule `O=S(=O)(Cc1ccc(F)cc1Cl)C1CCCC=C1CO` (stereo not given), in the experiment with RAW264.7 [1] (Mus musculus, RAW264.7), the IC50 was over 10000 nM.
Same read-out and setting: the same measure for `CC(=O)OCC1=CCCCC1S(=O)(=O)Cc1ccc(F)cc1Cl` (stereo not given): over 10000 nM; for `CCOC(=O)C1=CCCCC1S(=O)(=O)Cc1ccc(F)cc1F` (stereo not given): 14 nM; for `CCOC(=O)C1=CCCCC1S(=O)(=O)C(CF)c1ccc(F)cc1Cl` (stereo in doubt; 26b): 729 nM.
The molecule `COC(=O)C1=CCCCC1S(=O)(=O)Cc1ccc(F)cc1Cl` (stereo not given) yielded an IC50 with RAW264.7 [1] (Mus musculus, RAW264.7) of 99 nM.
With `CCOC(=O)C1=CCCCC1S(=O)(=O)Cc1ccccc1Cl` (stereo in doubt; 10e), the midpoint of inhibition with RAW264.7 [1] (raw264.7), the IC50, lay at 14 nM.
`CCOC(=O)C1=CCCCC1S(=O)(=O)Cc1ccc(Cl)cc1F` (stereo not given) gave an IC50 with RAW264.7 [1] (Mus musculus, RAW264.7) of 104 nM.
Still for that read-out and setting: the same measure for `CCOC(=O)C1=CCCCC1S(=O)(=O)Cc1ccc(Cl)cc1` (stereo not given): 101 nM.
On to `CCOC(=O)C1=CCCC[C@H]1S(=O)(=O)[C@@H](C)c1ccc(F)cc1Cl`, for which the inhibition in vivo at 1 mg/kg with Mus musculus [2] was -10.1%. Further, the IC50 with RAW264.7 [3] stood at 1.8 nM; in the experiment with RAW264.7 [7] it was 20 nM. Also, the Activity result was “Non-toxic” with Mus musculus [4] and “Toxic” with Mus musculus [9]. The inhibition in vivo at 10 mg/kg in the experiment with Mus musculus [5] was 78%. The molecule also gave an ED50 in the experiment with Mus musculus [6] of 5.6 mg/kg. In addition, in the experiment on Mus musculus [8], the inhibition in vivo at 3 mg/kg was 55.7%.
With `CCC(O)C1=CCCCC1S(=O)(=O)Cc1ccc(F)cc1Cl` (stereo not given), the IC50 with RAW264.7 [1] (Mus musculus, RAW264.7) was over 10000 nM.
The molecule `CCOC(=O)C1=CCCCC1S(=O)(=O)C(C)c1ccc(F)cc1Cl` (single isomer, unassigned; (-)) displayed an IC50 in the experiment on RAW264.7 [1] (raw264.7) of 1300 nM. This counts as single-digit micromolar.
Take `CCOC(=O)C1=CCCCC1S(=O)(=O)Cc1cccc(Cl)c1` (stereo not given): in the experiment with RAW264.7 [1] (Mus musculus, RAW264.7), inhibition was half-maximal at 14 nM (IC50). In other words, the double-digit nanomolar range.
Same read-out and setting: the same measure for `CCOC(=O)C1=CCCCC1S(=O)(=O)Cc1ccc(Cl)c(Cl)c1` (stereo not given): 53 nM; for `CCOC(=O)C1=CCCCC1SCc1ccc(F)cc1Cl` (stereo not given): 5640 nM; for `CCOC(=O)C1=CCCCC1S(=O)(=O)Nc1ccc(F)cc1Cl` (stereo not given): 4.5 nM.
Molecule `CCOC(=O)C1=CCCCC1S(=O)(=O)Cc1ccc(F)cc1Cl` (single isomer, unassigned; (+)) came in with an IC50 with RAW264.7 [1] (raw264.7) of 5.7 nM.
`CCOC(=O)C1=CCCCC1S(=O)(=O)Cc1c[nH]c2ccccc12` (stereo not given) came in with an IC50 in the experiment on RAW264.7 [1] (Mus musculus, RAW264.7) of 1010 nM.
Still for that read-out and setting: with `CCOC(=O)C1=CCCCC1S(=O)(=O)Cc1coc2ccccc12` (stereo not given) the figure was 106 nM; with `CCOC(=O)C1=CCCCC1S(=O)(=O)Cc1cc(Cl)ccc1F` (stereo not given), 23 nM.
On the same count and under the same terms, with `CC(C)OC(=O)C1=CCCCC1S(=O)(=O)Cc1ccc(F)cc1Cl` (stereo not given) the figure was 100 nM; with `CCC(=O)C1=CCCCC1S(=O)(=O)Cc1ccc(F)cc1Cl` (stereo not given), 64 nM.
On the same count and under the same terms, with `CCOC(=O)C1=CCCCC1S(=O)(=O)Cc1cc2ccccc2o1` (stereo not given) the figure was 134 nM; with `CCOC(=O)C1=CCCCC1S(=O)(=O)Cc1ccncc1` (stereo not given), 1410 nM.
`CCOC(=O)C1=CCCCC1S(=O)(=O)C(CF)c1ccc(F)cc1Cl` (stereo in doubt; 26a): inhibition in the experiment with RAW264.7 [1] (raw264.7) was half-maximal at 435 nM (IC50).
For `CCOC(=O)C1=CCCCC1NS(=O)(=O)c1ccc(F)cc1Cl` (stereo not given), in the experiment on RAW264.7 [1] (Mus musculus, RAW264.7), the IC50 was over 10000 nM.
Regarding `CCOC(=O)C1=CCCCC1S(=O)(=O)Cc1ccc(Cl)cc1Cl` (stereo not given), the IC50 in the experiment with RAW264.7 [1] (Mus musculus, RAW264.7) amounted to 60 nM. In other words, the double-digit nanomolar range.
With `CCOC(=O)C1=CCCCC1S(=O)(=O)Cc1ccccc1Cl` (single isomer, unassigned; (-)), in the experiment on RAW264.7 [1] (raw264.7), the IC50 was determined as 1200 nM.
Same read-out and setting: the same measure for `CCOC(=O)C1=CCCCC1S(=O)(=O)C(C)c1ccccc1` (stereo in doubt; 19b): 1320 nM.
As for `CCOC(=O)C1=CCCCC1S(=O)(=O)C(C)c1ccc(F)cc1Cl` (stereo in doubt; 22a), the IC50 in the experiment with RAW264.7 [3] stood at 5.8 nM; in the experiment with RAW264.7 [7], 42 nM; with RAW264.7 [1] (raw264.7) it was 14 nM.
`CCOC(=O)C1=CCCCC1S(=O)(=O)C(C)c1ccc(F)cc1Cl` (single isomer, unassigned; (+)) showed an IC50 in the experiment with RAW264.7 [1] (raw264.7) of 4 nM. In other words, the single-digit nanomolar range.
The same measure, in the same setting: the same measure for `CCOC(=O)C1=CCCCC1S(=O)(=O)C(C)c1ccccc1` (stereo in doubt; 19a): 100 nM.
In the case of `CCCC(=O)C1=CCCCC1S(=O)(=O)Cc1ccc(F)cc1Cl` (stereo not given), the IC50 in the experiment with RAW264.7 [1] (Mus musculus, RAW264.7) amounted to 11 nM.
The same measure, in the same setting: the same measure for `CCOC(=O)C1=CCCCC1S(=O)(=O)Cc1ccccc1` (stereo not given): 101 nM; for `CCCCOC(=O)C1=CCCCC1S(=O)(=O)Cc1ccc(F)cc1Cl` (stereo not given): 103 nM.
Still for that read-out and setting: the same measure for `CCOC(=O)C1=CCCCC1S(=O)(=O)Cc1ccccc1F` (stereo not given): 97 nM.
`CCOC(=O)C1=CCCCC1S(=O)(=O)C(C)c1ccc(F)cc1Cl` (stereo in doubt; 22b) gave an IC50 with RAW264.7 [1] (raw264.7) of 102 nM.
For the molecule `CCCOC(=O)C1=CCCCC1S(=O)(=O)Cc1ccc(F)cc1Cl` (stereo not given), the midpoint of inhibition in the experiment on RAW264.7 [1] (Mus musculus, RAW264.7), the IC50, lay at 14 nM.
Still for that read-out and setting: the same measure for `CCOC(=O)C1=CCCCC1S(=O)(=O)Cc1cccc(Cl)c1F` (stereo not given): 12 nM; for `CCOC(=O)C1=CCCCC1S(=O)(=O)Cc1cccc(F)c1F` (stereo not given): 100 nM; for `CCOC(=O)C1=CCCCC1S(=O)(=O)Cc1ccsc1` (stereo not given): 105 nM.

As usually defined, the IC50 is the concentration at which inhibition is half-maximal. A low value points to inhibition by little substance. What is called inhibition in vivo is the change of the read-out against control, counted positive when it falls. The ED50 is the midpoint of the dose-response relation.
